Series [1] deals with T1, Peroxisome proliferator-activated receptor alpha (Homo sapiens) (UniProt Q07869).
T1 sequence (whole entry): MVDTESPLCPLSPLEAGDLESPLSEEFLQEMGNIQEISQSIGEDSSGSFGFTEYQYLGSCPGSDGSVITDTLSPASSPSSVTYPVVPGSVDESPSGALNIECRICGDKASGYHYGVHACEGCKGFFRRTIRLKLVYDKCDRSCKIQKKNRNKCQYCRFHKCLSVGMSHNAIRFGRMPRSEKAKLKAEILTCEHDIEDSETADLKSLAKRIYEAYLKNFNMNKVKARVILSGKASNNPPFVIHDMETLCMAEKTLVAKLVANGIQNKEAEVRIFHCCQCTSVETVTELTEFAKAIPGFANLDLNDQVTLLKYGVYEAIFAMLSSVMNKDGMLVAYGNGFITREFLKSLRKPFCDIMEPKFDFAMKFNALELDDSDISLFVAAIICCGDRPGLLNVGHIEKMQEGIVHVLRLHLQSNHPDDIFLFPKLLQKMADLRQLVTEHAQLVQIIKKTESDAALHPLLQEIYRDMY
Nature of the series: Agonist activity at human PPARalpha in 8 day differentiated human SGBS cells assessed as increase in ADIPOQ gene expression at 25 uM incubated for 24 hrs by SYBR-green based qPCR analysis. Type of series: cell-based. Summed up:
(§1)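 SGBS preadipocytes were seeded at passage P6-P8 and grown to confluence. They were differentiated for 4 days in Quickdiff (3FC plus dexamethasone, IBMX and rosiglitazone), then kept in 3FC with medium renewed every fourth day. On day 8, cells were stimulated for 24 h in 3FC with compound:BSA or rosiglitazone. SYBR-green qPCR used gene-specific primers. Data are mean ± SEM of three biological replicates in duplicate.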
For orientation: In qPCR the cycle at which signal appears reflects the starting amount.

For series [2], the target named is T2, Oxysterols receptor LXR-alpha (Homo sapiens) (UniProt Q13133).
T2 sequence (whole entry): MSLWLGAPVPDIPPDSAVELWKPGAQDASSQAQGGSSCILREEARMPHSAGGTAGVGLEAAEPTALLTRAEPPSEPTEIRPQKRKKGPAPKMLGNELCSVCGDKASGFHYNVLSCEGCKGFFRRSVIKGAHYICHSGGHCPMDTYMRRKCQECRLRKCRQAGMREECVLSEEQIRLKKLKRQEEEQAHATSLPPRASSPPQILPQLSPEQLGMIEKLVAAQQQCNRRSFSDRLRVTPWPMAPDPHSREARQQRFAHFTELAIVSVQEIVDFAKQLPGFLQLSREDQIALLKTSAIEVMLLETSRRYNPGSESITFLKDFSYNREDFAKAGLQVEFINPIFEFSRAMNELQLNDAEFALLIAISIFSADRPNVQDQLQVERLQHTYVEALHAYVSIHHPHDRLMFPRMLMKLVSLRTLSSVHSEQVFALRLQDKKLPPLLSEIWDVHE
Briefly: Agonist activity at recombinant human LXRalpha LBD (164 to 447 residues) expressed in African green monkey COS-1 cells at 25 to 50 uM incubated for 18 hrs by luciferase reporter gene assay. Type of series: cell-based. The conditions noted are these: dose 25-50 µM. In outline:
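Transient Gal4 one-hybrid assay in COS-1 cells (7×10^4 per well), transfected 24 h after seeding. Plasmids were Gal4-DBD fused to the human nuclear receptor LBD, a 5×UAS-SV40 luciferase reporter and pRL-CMV Renilla control. Ligand in DMSO (final 0.1%) was added 5 h post-transfection. Dual-luciferase activity was read after 18 h, expressed as RLU, from three biological replicates in quadruplicate.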
(In general: In a reporter assay the amount or activity of a reporter protein is the signal.)

Series [3] addresses T1, Peroxisome proliferator-activated receptor alpha (Homo sapiens). Nature of the series: Agonist activity at human PPARalpha in human HuH-7 cells assessed as increase in ACOX1 gene expression at 50 uM incubated for 24 hrs by SYBR-green based qPCR analysis. In kind it is cell-based. Summed up: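 Cells were seeded at 2×10^5 per well and treated 24 h later with compound in DMSO (final 0.1%). The next day, cells were washed and scraped into RLT buffer. RNA was isolated, and target gene mRNA was quantified by SYBR-green qPCR with specific primers.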

The target in series [4] is T3, Peroxisome proliferator-activated receptor gamma (Homo sapiens) (UniProt P37231).
T3 sequence (whole entry): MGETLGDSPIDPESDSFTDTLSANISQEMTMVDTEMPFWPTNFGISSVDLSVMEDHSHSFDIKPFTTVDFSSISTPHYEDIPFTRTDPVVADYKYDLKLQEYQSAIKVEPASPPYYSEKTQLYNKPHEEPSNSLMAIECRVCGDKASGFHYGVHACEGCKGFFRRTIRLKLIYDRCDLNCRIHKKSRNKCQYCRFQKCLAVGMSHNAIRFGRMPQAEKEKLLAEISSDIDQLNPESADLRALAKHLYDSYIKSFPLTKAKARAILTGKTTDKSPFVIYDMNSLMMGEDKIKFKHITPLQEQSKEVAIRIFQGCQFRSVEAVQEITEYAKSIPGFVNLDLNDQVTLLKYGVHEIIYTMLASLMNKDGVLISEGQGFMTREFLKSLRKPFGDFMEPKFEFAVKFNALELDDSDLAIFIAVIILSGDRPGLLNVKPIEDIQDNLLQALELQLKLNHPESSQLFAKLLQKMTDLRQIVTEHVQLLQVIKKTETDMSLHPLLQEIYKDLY
Nature of the series: Agonist activity at human PPARgamma in 8 day differentiated human SGBS cells assessed as decrease in TNF gene expression at 25 uM incubated for 24 hrs by SYBR-green based qPCR analysis. Type of series: cell-based. As to conditions: filed as agonist.

In series [5] the test system is SGBS. Briefly: Induction of adipogenesis in 8 day differentiated human SGBS cells assessed as increase in PPARG mRNA expression at 25 uM measured upto 12 days by qRT-PCR analysis. In kind it is functional, cell-based. As to conditions: time day <=12. Summed up:
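SGBS cells were grown to confluence (day 0). Quickdiff medium was supplemented with compound or rosiglitazone for 4 days, followed by 3FC medium. DMSO or DMSO:BSA served as control. RNA was harvested on days 0, 4, 8 and 12, and expression was measured by SYBR-green qPCR. Data are mean ± SEM of at least three biological replicates in duplicate.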

For series [6], the target named is T3, Peroxisome proliferator-activated receptor gamma (Homo sapiens). Nature of the series: Agonist activity at human PPARgamma in 8 day differentiated human SGBS cells assessed as increase in leptin gene expression at 25 uM incubated for 24 hrs by SYBR-green based qPCR analysis. Type of series: cell-based. As to conditions: filed as agonist.
For series [7], the target named is T1, Peroxisome proliferator-activated receptor alpha (Homo sapiens). Nature of the series: Agonist activity at human PPARalpha in 8 day differentiated human SGBS cells assessed as increase in […] gene expression at 25 uM incubated for 24 hrs by SYBR-green based qPCR analysis. In kind it is cell-based. The conditions noted are these: filed as agonist. Summed up: as §1

Series [8] has as its system SGBS. Nature of the series: Induction of adipogenesis in 8 day differentiated human SGBS cells assessed as increase in volume of lipid droplets at 25 uM measured upto 12 days by oil-O-red staining based inverted microscopic analysis. Type of series: functional, cell-based. As to conditions: time day <=12. Summed up:
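SGBS cells were differentiated in Quickdiff for 4 days, supplemented with 25 µM oxo-fatty acid or 2 µM rosiglitazone, then in 3FC to day 8. Controls were DMSO (0.025%) or BSA (4.2 µM). Cells were fixed in 4% paraformaldehyde for 15 min and stained 15 min with Oil Red O for neutral lipids. They were imaged by inverted microscope at 10× and 40×. Three biological replicates were run in duplicate.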

Series [9] can be described thus: Cytotoxicity against African green monkey COS-1 cells assessed as cell viability at EC50 concentration for PPAR activation assay by LDH assay. As to conditions: chlorocebus aethiops, read-out: Activity. In kind it is cell-based. In outline: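 Assayed in the same COS-1 cultures as the Gal4-LBD PPAR reporter assays. Lactate dehydrogenase released into the medium was measured with a commercial kit per the maker's protocol. Absorbance was read at 492/750 nm.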

Calls of active or inactive are those of the source. The rule behind the calls is not given here.

For the molecule `CCCCC/C=C/C(=O)CCCCCCCC(=O)O`, the outcome in series [1], in series [2] and in series [3] was inactive. Besides, the result in series [4], in series [5], in [6], in series [7] and in series [8] was Active. In addition, in series [9], the viability was more than 95%.
Consider `CCCCCCCC(=O)/C=C/CCCCCC(=O)O`, for which the result in series [1], in series [2] and in [3] was inactive. Moreover, the outcome in series [4], in [5], in series [6], in [7] and in series [8] was Active. For the same molecule, in [9], the viability is more than 95%.

Values taken from ChEMBL document CHEMBL4715825, “Synthesis and biological evaluations of marine oxohexadecenoic acids: PPARα/γ dual agonism and anti-diabetic target gene effects” (Eur J Med Chem, 2018).
